{"data": "Measured values from different studies", "PIK3CA Q546K": "Phosphatidylinositol 4,5-bisphosphate 3-kinase catalytic subunit alpha isoform (PIK3CA, Homo sapiens, UniProt P42336, Q546K)", "PIK3CA": "Phosphatidylinositol 4,5-bisphosphate 3-kinase catalytic subunit alpha isoform (PIK3CA, Homo sapiens, UniProt P42336)", "PIK3CA H1047Y": "Phosphatidylinositol 4,5-bisphosphate 3-kinase catalytic subunit alpha isoform (PIK3CA, Homo sapiens, UniProt P42336, H1047Y)", "PIK3CA E545A": "Phosphatidylinositol 4,5-bisphosphate 3-kinase catalytic subunit alpha isoform (PIK3CA, Homo sapiens, UniProt P42336, E545A)", "PIK3CA E545K": "Phosphatidylinositol 4,5-bisphosphate 3-kinase catalytic subunit alpha isoform (PIK3CA, Homo sapiens, UniProt P42336, E545K)", "PIK3CA E542K": "Phosphatidylinositol 4,5-bisphosphate 3-kinase catalytic subunit alpha isoform (PIK3CA, Homo sapiens, UniProt P42336, E542K)", "note": "Compare with care: the assays were run in different laboratories."}
{"Structure (SMILES)": "O=C(O)c1cc(-c2ccc(C3CCNCC3)cc2)c2ccc(-c3ccc(C(F)(F)F)cc3)cc2c1", "target": "Phosphatidylinositol 4,5-bisphosphate 3-kinase catalytic subunit alpha isoform (PIK3CA, Homo sapiens, UniProt P42336, C420R)", "test": "cell-free assay, competition with immobilised ligand", "conditions": "1 µM", "endpoint": "remaining binding", "result": "95%"}
{"Structure (SMILES)": "N[C@H]1CCN(c2nccc(-c3cnn4ncccc34)n2)C1", "target": "PIK3CA Q546K", "test": "binding", "conditions": "1 µM", "endpoint": "remaining binding", "result": "91%"}
{"Structure (SMILES)": "CNC(=O)Nc1ccc2c(c1)CC[C@@]21OC(=O)N(CC(=O)N(Cc2ccc(F)cc2)[C@@H](C)C(F)(F)F)C1=O", "target": "Phosphatidylinositol 4,5-bisphosphate 3-kinase catalytic subunit alpha isoform (PIK3CA, Homo sapiens, UniProt P42336, I800L)", "test": "cell-free assay, competition with immobilised ligand", "conditions": "1 µM", "endpoint": "remaining binding", "result": "83%"}
{"Structure (SMILES)": "C=CC(=O)N(C)CCCCC(=O)N1CCN(c2nc(-c3cnc(N)nc3C(F)F)nc(N3CCOCC3)n2)CC1", "target": "PIK3CA", "test": "ligand displacement, TR-FRET", "endpoint": "kinact", "result": "0.000127 s⁻¹"}
{"Structure (SMILES)": "COCCOc1nc(-c2ccc(Cl)nc2)nc2c1CN(C(=O)c1ncn3ccccc13)CC2", "target": "PIK3CA H1047Y", "test": "cell-free assay, competition with immobilised ligand", "conditions": "0.1 µM", "endpoint": "remaining binding", "result": "79%"}
{"Structure (SMILES)": "C[C@H]1CCN(c2nccc(-c3cnn4ncccc34)n2)C1", "target": "PIK3CA", "test": "binding", "conditions": "1 µM", "endpoint": "remaining binding", "result": "80%"}
{"Structure (SMILES)": "CC(C)=CC(=O)CCCC(=O)N1CCN(c2nc(-c3cnc(N)nc3C(F)F)nc(N3CCOCC3)n2)CC1", "target": "PIK3CA", "test": "cell-free assay, TR-FRET", "endpoint": "kinact", "result": "2.6e-05 s⁻¹"}
{"Structure (SMILES)": "CC1CCCN1c1nccc(-c2cnn3ncccc23)n1 (stereo not drawn)", "target": "PIK3CA E545A", "test": "binding", "conditions": "1 µM", "endpoint": "remaining binding", "result": "83%"}
{"Structure (SMILES)": "O=C(Nc1ccc(Oc2ccc(F)cc2)cc1)N1CCc2ncccc2[C@H]1c1ccc(F)cc1", "target": "PIK3CA E545K", "test": "cell-free assay, competition with immobilised ligand", "conditions": "1 µM", "endpoint": "remaining binding", "result": "73%"}
{"Structure (SMILES)": "O=S(=O)(Nc1cc(Sc2ncn[nH]2)c(O)c2ccccc12)c1ccc(-c2ccccc2)cc1", "target": "PIK3CA", "test": "enzyme activity, inhibitor", "conditions": "1 µM", "endpoint": "remaining activity", "result": "≥ 75%"}
{"Structure (SMILES)": "F[C@@H]1CCN(c2nccc(-c3cnn4ncccc34)n2)C1", "target": "PIK3CA E542K", "test": "binding", "conditions": "1 µM", "endpoint": "remaining binding", "result": "54%"}
{"Structure (SMILES)": "Cc1cc(C)c(-n2ccn3nc(-c4cccnc4)cc23)cc1NC(=O)c1cc(C#N)cc(S(F)(F)(F)(F)F)c1", "target": "PIK3CA E542K", "test": "cell-free assay, competition with immobilised ligand", "conditions": "0.1 µM", "endpoint": "remaining binding", "result": "83.6%"}
{"Structure (SMILES)": "C/C=C/C(=O)CCCCCC(=O)N1CCN(c2nc(-c3cnc(N)nc3C(F)F)nc(N3CCOCC3)n2)CC1", "target": "PIK3CA", "test": "cell-free assay, TR-FRET", "endpoint": "kinact", "result": "0.0153 s⁻¹"}
{"Structure (SMILES)": "CC(C)CCn1c(SCC(=O)Nc2ccccc2C(F)(F)F)nc2nccnc2c1=O", "target": "PIK3CA", "test": "enzyme activity, inhibitor", "conditions": "10 µM", "endpoint": "inhibition", "result": "< 20%"}
{"Structure (SMILES)": "CN(C(=O)c1ccccc1)c1cc(N(C)c2ccc3c(c2)CCc2ccc(C(=O)NCCN4CCOCC4)cc2C3=O)ccc1F", "target": "PIK3CA E545A", "test": "cell-free assay, competition with immobilised ligand", "conditions": "1 µM", "endpoint": "remaining binding", "result": "100%"}
{"Structure (SMILES)": "CCCCNc1ncc2c(-c3ccc(F)cc3)nn(C[C@H]3CC[C@H](N)CC3)c2n1", "target": "PIK3CA", "test": "target engagement in cells, inhibitor, chemoproteomics", "conditions": "20 mM", "endpoint": "inhibition", "result": "70.8%"}
{"Structure (SMILES)": "C=CC(=O)N1CCC(C(=O)N(C)CCCC(=O)N2CCN(c3nc(-c4cnc(N)nc4C(F)F)nc(N4CCOCC4)n3)CC2)CC1", "target": "PIK3CA", "test": "cell-free assay, TR-FRET", "endpoint": "kinact/KI", "result": "33600 M⁻¹ s⁻¹"}
{"Structure (SMILES)": "Cc1cnn2ncc(-c3ccnc(N(C)C)n3)c2c1", "target": "PIK3CA E545K", "test": "binding", "conditions": "1 µM", "endpoint": "remaining binding", "result": "82%"}
{"Structure (SMILES)": "Nc1ncnc2occ(-c3ccc(NC(=O)Nc4cc(C(F)(F)F)ccc4F)cc3)c12", "target": "PIK3CA Q546K", "test": "cell-free assay, inhibitor", "conditions": "20 µM", "endpoint": "remaining signal", "result": "72%"}
{"Structure (SMILES)": "Cc1ccc(C(=O)Nc2ccc(CN3CCN(C)CC3)c(C(F)(F)F)c2)cc1C#Cc1cnc2cccnn12", "target": "PIK3CA E545K", "test": "enzyme activity, inhibitor", "conditions": "23.5 nM", "endpoint": "remaining activity", "result": "88%"}
{"Structure (SMILES)": "CC(C)CC(=O)N1CCc2nc(-c3ccc(Br)cc3)nc(N(C)Cc3ccccc3)c2C1", "target": "Phosphatidylinositol 4,5-bisphosphate 3-kinase catalytic subunit alpha isoform (PIK3CA, Homo sapiens, UniProt P42336, M1043I)", "test": "cell-free assay, competition with immobilised ligand", "conditions": "0.1 µM", "endpoint": "remaining binding", "result": "53%"}
{"Structure (SMILES)": "CN(c1nccc(-c2cnn3ncccc23)n1)C1CC1", "target": "PIK3CA H1047Y", "test": "binding", "conditions": "1 µM", "endpoint": "remaining binding", "result": "100%"}
{"Structure (SMILES)": "C=CC(=O)NCCCCC(=O)N1CCN(c2nc(-c3cnc(N)nc3C(F)F)nc(N3CCOCC3)n2)CC1", "target": "PIK3CA", "test": "ligand displacement, TR-FRET", "endpoint": "kinact", "result": "9.6e-05 s⁻¹"}
{"Structure (SMILES)": "COc1cccc2c(NCc3ccccc3)nc(-n3c(N)nc4ccccc43)nc12", "target": "PIK3CA", "test": "target engagement in cells, inhibitor, chemoproteomics", "conditions": "20 mM", "endpoint": "inhibition", "result": "5.6%"}
{"Structure (SMILES)": "Cc1ccc(C(=O)NCc2ccsc2)cc1C#Cc1cn(C(C)C)c2ncnc(N)c12", "target": "Phosphatidylinositol 4,5-bisphosphate 3-kinase catalytic subunit alpha isoform, with p85 (PIK3CA, Homo sapiens, UniProt P42336, E542K)", "test": "enzyme activity, inhibitor", "conditions": "1 µM", "endpoint": "activity vs control", "result": "100%"}
{"Structure (SMILES)": "CN([C@@H]1CCc2c(CC(=O)O)c3cc(S(C)(=O)=O)ccc3n2C1)S(=O)(=O)c1ccc(F)cc1", "target": "PIK3CA E545A", "test": "cell-free assay, competition with immobilised ligand", "conditions": "1 µM", "endpoint": "remaining binding", "result": "96%"}
{"Structure (SMILES)": "CC(=O)Oc1ccc(-c2coc3c4c(c(CC=C(C)C)c(OC(C)=O)c3c2=O)OC(C)(C)C=C4)cc1OC(C)=O", "target": "PIK3CA E545K", "test": "enzyme activity, inhibitor, ADP detection", "conditions": "10 µM", "endpoint": "remaining activity", "result": "37.6%"}
